Tests used:
[1] = tested on: Lewis lung carcinoma cell line; assay: Antitumor activity against mouse LLC cells xenografted in mouse assessed as tumor inhibition at 2.5 mg/kg, ip qd for 7 days measured every 3 days for 21 days; format: functional; settings: route intraperitoneal
[2] = Antitumor activity against mouse Sarcoma 180 cells xenografted in mouse assessed as tumor inhibition at 2.5 mg/kg, ip qd for 7 days measured every 3 days for 21 days; format: functional; settings: Sarcoma-180, ip, route intraperitoneal
[3] = tested on: KB; assay: Cytotoxicity against human KB cells by MTT assay; format: functional, cell-based
Outline: (§1)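 Cells grown in RPMI-1640 with 10% fetal calf serum plus penicillin and streptomycin, 37 °C, 5% CO₂. Compounds in DMSO, final ≤2% (v/v), tested in 96-well cultures with MTT staining. IC₅₀ = concentration cutting optical density 50% versus untreated cells; three replicate wells per point; mean of three independent determinations.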

[4] = tested on: A-375; assay: Cytotoxicity against human A375 cells by MTT assay; format: functional, cell-based; outline: as §1
[5] = tested on: Mus musculus; assay: Neurotoxicity in ip dosed C57BL/6 mouse assessed as tremble, twitch, jumping and supination response; format: toxicity, organism-based; settings: in vivo
Outline: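 C57BL/6 mice (9–12 weeks, 18–22 g), fasted overnight with water, dosed i.p. with 1.0–500 mg/kg in 0.5% CMC-Na; 10 per group (5 male, 5 female). Watched continuously 2 h for tremor, twitch, jumping, supination and other behavior, then intermittently to 24 h and occasionally to 14 days; killed day 14, with heart, liver and kidneys inspected.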

[6] = tested on: A549; assay: Cytotoxicity against human A549 cells by MTT assay; format: functional, cell-based; outline: as §1
[7] = tested on: OS-RC-2; assay: Cytotoxicity against human OS-RC2 cells by MTT assay; format: functional, cell-based; outline: as §1
[8] = tested on: U-251; assay: Cytotoxicity against human U251 cells by MTT assay; format: functional, cell-based; outline: as §1
[9] = tested on: HT-29; assay: Cytotoxicity against human HT-29 cells by MTT assay; format: functional, cell-based; outline: as §1
[10] = tested on: SCaBER; assay: Cytotoxicity against human SCaBER cells by MTT assay; format: functional, cell-based; outline: as §1
[11] = tested on: 769-P; assay: Cytotoxicity against human 769-P cells by MTT assay; format: functional, cell-based; outline: as §1
[12] = tested on: 786-0; assay: Cytotoxicity against human 786-0 cells by MTT assay; format: functional, cell-based; outline: as §1
[13] = Cytotoxicity against human Blu-87 cells by MTT assay; format: functional, cell-based; outline: as §1
[14] = tested on: CWR22R; assay: Cytotoxicity against human 22Rv1 cells by MTT assay; format: functional, cell-based; outline: as §1
[15] = Acute toxicity in ip dosed C57BL/6 mouse measured up to 14 days; format: organism-based; settings: in vivo
Outline: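 Healthy C57BL/6 mice (9–12 weeks, 18–22 g), fasted overnight, 10 per group (5 male, 5 female). Single i.p. dose, 1.0 to 500 mg/kg in 0.5% CMC-Na. Watched continuously for 2 h, intermittently over 24 h, then occasionally to day 14 for behaviour, deaths and delayed effects. Heart, liver and kidneys inspected at necropsy. LD50 derived graphically.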

[16] = Antitumor activity against mouse Sarcoma 180 cells xenografted in mouse assessed as tumor inhibition at 1 mg/kg, ip qd for 7 days measured every 3 days for 21 days; format: functional; settings: Sarcoma-180, ip, route intraperitoneal
[17] = tested on: Lewis lung carcinoma cell line; assay: Antitumor activity against mouse LLC cells xenografted in mouse assessed as tumor inhibition at 1 mg/kg, ip qd for 7 days measured every 3 days for 21 days; format: functional; settings: route intraperitoneal
[18] = Antitumor activity against mouse Sarcoma 180 cells xenografted in mouse assessed as tumor inhibition at 20 mg/kg, ip qd for 7 days measured every 3 days for 21 days; format: functional; settings: Sarcoma-180, ip, route intraperitoneal
[19] = tested on: Lewis lung carcinoma cell line; assay: Antitumor activity against mouse LLC cells xenografted in mouse assessed as tumor inhibition at 20 mg/kg, ip qd for 7 days measured every 3 days for 21 days; format: functional; settings: route intraperitoneal
[20] = tested on: HepG2; assay: Cytotoxicity against human HepG2 cells by MTT assay; format: functional, cell-based; outline: as §1
[21] = tested on: Bel-7402; assay: Cytotoxicity against human Bel7402 cells by MTT assay; format: functional, cell-based; outline: as §1
[22] = tested on: MCF7; assay: Cytotoxicity against human MCF7 cells by MTT assay; format: functional, cell-based; outline: as §1
[23] = tested on: HeLa; assay: Cytotoxicity against human HeLa cells by MTT assay; format: functional, cell-based; outline: as §1
[24] = tested on: BGC-823; assay: Cytotoxicity against human BGC823 cells by MTT assay; format: functional, cell-based; outline: as §1
[25] = Antitumor activity against mouse Sarcoma 180 cells xenografted in mouse assessed as tumor inhibition at 3 mg/kg, ip qd for 7 days measured every 3 days for 21 days; format: functional; settings: Sarcoma-180, ip, route intraperitoneal
[26] = tested on: Lewis lung carcinoma cell line; assay: Antitumor activity against mouse LLC cells xenografted in mouse assessed as tumor inhibition at 3 mg/kg, ip qd for 7 days measured every 3 days for 21 days; format: functional; settings: route intraperitoneal

CCn1c2cc(OCc3c(F)c(F)c(F)c(F)c3F)ccc2c2cc[n+](Cc3ccccc3)c(C)c21.[Br-] gave an inhibition in vivo at 2.5 mg/kg [1] of 23.7%, an inhibition in vivo at 2.5 mg/kg [2] of 36.9% and an IC50 [3] of 13.8 µM. The IC50 [4] was 3.8 µM, the Activity [5] was “Non-toxic” and the IC50 [6] was 1.8 µM. For the same compound, the IC50 [7] was 1.8 µM, the IC50 [8] was 6.6 µM and the IC50 [9] was 1.6 µM. For the same compound, the IC50 [10] was 6.8 µM, the IC50 [11] was 13 µM and the IC50 [12] was 2.9 µM. For the same compound, the IC50 [13] was 17.7 µM, the IC50 [14] was < 1.4 µM and the LD50 at 336 h [15] was 12.5 mg/kg.
With Cc1c2c(cc[n+]1Cc1ccccc1)c1ccc(OCc3ccccc3)cc1n2CC(C)C.[Br-] the IC50 [3] was < 1.5 µM, the IC50 [4] was 3.3 µM and the Activity [5] was “Non-toxic”. The IC50 [6] was 3.5 µM, the IC50 [7] was 4.6 µM and the IC50 [8] was < 1.5 µM. It also gave an IC50 [9] of 3.4 µM, an inhibition in vivo at 1 mg/kg [16] of 52.6% and an IC50 [10] of 4.6 µM. For the same compound, the IC50 [11] was 2.4 µM, the IC50 [12] was < 1.5 µM and the inhibition in vivo at 1 mg/kg [17] was 23.7%. For the same compound, the IC50 [13] was 6.9 µM, the IC50 [14] was < 1.5 µM and the LD50 at 336 h [15] was 5 mg/kg.
With CCC(CC)Oc1ccc2c3ccnc(C)c3n(CCCc3ccccc3)c2c1 the inhibition in vivo at 20 mg/kg [18] was 30.1%, the inhibition in vivo at 20 mg/kg [19] was 27.1% and the Activity [5] was “Non-toxic”. For the same compound, the IC50 [20] was 7.3 µM, the IC50 [21] was 34.3 µM and the IC50 [22] was 41.9 µM. For the same compound, the IC50 [23] was 70.1 µM, the IC50 [24] was 18.3 µM and the LD50 at 336 h [15] was 100 mg/kg.
In the case of CCn1c2cc(OCC(C)C)ccc2c2cc[n+](Cc3ccccc3)c(C)c21.[Br-], the inhibition in vivo at 2.5 mg/kg [1] is reported as 30%, the inhibition in vivo at 2.5 mg/kg [2] is reported as 44.2% and the IC50 [3] is reported as < 1.7 µM. The IC50 [4] was 7.8 µM, the Activity [5] was “Non-toxic” and the IC50 [6] was 11.6 µM. The IC50 [7] was 10.6 µM, the IC50 [8] was 17.3 µM and the IC50 [20] was 9.6 µM. For the same compound, the IC50 [9] was 4 µM, the IC50 [21] was 3.2 µM and the IC50 [10] was 34.1 µM. For the same compound, the IC50 [11] was 5.2 µM, the IC50 [12] was 8.5 µM and the IC50 [13] was 25.9 µM. The IC50 [22] was 11.1 µM, the IC50 [23] was 4.9 µM and the IC50 [24] was 10.6 µM. The LD50 at 336 h [15] was 12.5 mg/kg.
In the case of CCn1c2cc(OCCCc3ccccc3)ccc2c2cc[n+](Cc3ccccc3)c(C)c21.[Br-], the inhibition in vivo at 3 mg/kg [25] is reported as 53.1%, the IC50 [3] is reported as < 1.5 µM and the IC50 [4] is reported as 2.4 µM. The Activity [5] was “Non-toxic”, the IC50 [6] was 2.3 µM and the IC50 [7] was 2.2 µM. For the same compound, the IC50 [8] was 10.5 µM, the IC50 [20] was 7.6 µM and the IC50 [9] was 4.2 µM. For the same compound, the IC50 [21] was 2.4 µM, the IC50 [10] was 16.2 µM and the IC50 [11] was 5 µM. For the same compound, the inhibition in vivo at 3 mg/kg [26] was 27.2%, the IC50 [12] was 1.5 µM and the IC50 [13] was 17.3 µM. For the same compound, the IC50 [22] was 2.8 µM, the IC50 [23] was 2.2 µM and the IC50 [24] was 7.6 µM. The LD50 at 336 h [15] was 15 mg/kg.
For CCCCCCCCOc1ccc2c3cc[n+](Cc4ccccc4)c(C)c3n(CCCC)c2c1, the IC50 [3] was < 1.5 µM, the IC50 [4] was < 1.5 µM and the IC50 [6] was < 1.5 µM. For the same compound, the IC50 [7] was < 1.5 µM, the IC50 [8] was 2 µM and the IC50 [20] was 2.7 µM. It also gave an IC50 [9] of 3.2 µM, an IC50 [21] of 0.86 µM and an IC50 [10] of 4.6 µM. For the same compound, the IC50 [11] was < 1.5 µM, the IC50 [12] was < 1.5 µM and the IC50 [13] was 2 µM. For the same compound, the IC50 [22] was 4.1 µM, the IC50 [23] was 4 µM and the IC50 [24] was 3.7 µM. The IC50 [14] was 2.9 µM.
